According to ChEMBL document CHEMBL3351343, “Synthesis and biological evaluation of novel sigma-1 receptor antagonists based on pyrimidine scaffold as agents for treating neuropathic pain” (J Med Chem, 2014):

Tests used:
[1] = target: Sigma non-opioid intracellular receptor 1 (Cavia porcellus, UniProt Q60492); assay: Displacement of [3H]-(+)-pentazocine from sigma-1 receptor in Dunkin Hartley guinea pig brain membranes after 180 mins by liquid scintillation counting analysis; design: species or system Membrane
[2] = tested on: Mus musculus; assay: Antinociceptive activity in Kun Ming mouse pain model assessed as reduction in licking and biting time during phase-1 at 80 mg/kg, ip administered 15 mins prior to formalin challenge relative to vehicle-treated control; type: functional; details: route intraperitoneal
Outline: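 Kun Ming mice (20 ± 2.0 g), 10–12 per group, given vehicle (30% PEG 400) or drug ip at 10 mL/kg 15 min before intraplantar formalin. Time spent licking or biting the injected paw scored at 0–5 min (phase I) and 15–45 min (phase II). Effect (%) = (LTV − LTD)/LTV × 100.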

[3] = tested on: Rattus norvegicus; assay: Cmax in Sprague-Dawley rat at 16 mg/kg, iv by HPLC/MS/MS analysis; type: ADME, organism-based; design: dose 16 mg/kg, route intravenous; details: in vivo
Outline: (§1)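 Sprague-Dawley rats (250 ± 5.0 g), n = 8/group, dosed iv via lateral tail vein at 16 mg/kg in 100% saline or by oral gavage at 320 mg/kg as suspension in 0.5% methylcellulose. Serial tail-vein blood into heparinized tubes at 30 min, 1, 2, 3, 4, 5, 6, 7 and 24 h. Plasma treated by acetonitrile protein precipitation, then HPLC/MS on C18 column, 40 °C.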

[4] = tested on: Rattus norvegicus; assay: Cmax in Sprague-Dawley rat at 320 mg/kg, po by HPLC/MS/MS analysis; type: ADME, organism-based; design: dose 320 mg/kg, route oral; details: in vivo; outline: as §1
[5] = Half life in Sprague-Dawley rat at 320 mg/kg, po by HPLC/MS/MS analysis; type: ADME, organism-based; design: dose 320 mg/kg, route oral; details: in vivo; outline: as §1
[6] = target: Histamine H3 receptor (Rattus norvegicus) (UniProt Q9QYN8); assay: Displacement of [3H]-N-alpha-methylhistamine from rat cerebral cortex histamine H3 receptor at 1 uM after 30 mins by liquid scintillation counting analysis; type: tissue-based
[7] = target: Glutamate NMDA receptor (Rattus norvegicus) (UniProt P35439+Q00959+Q00960+Q00961+Q62645+Q8VHN2+Q9R1M7); assay: Displacement of [3H]-glycine from rat hippocampal membrane NMDA receptor at 1 uM after 30 mins by liquid scintillation counting analysis
[8] = target: Cannabinoid receptor 1 (Homo sapiens) (UniProt P21554); assay: Displacement of [3H]-CP-55940 from human CB1 receptor expressed in CHO cells at 1 uM after 90 mins by liquid scintillation counting analysis; type: cell-based
[9] = target: Sodium channel protein type 9 subunit alpha (Homo sapiens) (UniProt Q15858); assay: Inhibition of from human Nav 1.7 channel expressed in HEK293 cells at 1 uM after 5 mins by electrophysiological analysis; type: cell-based
[10] = target: Transient receptor potential cation channel subfamily V member 1 (Homo sapiens) (UniProt Q8NER1); assay: Inhibition of from human TRPV-1 channel expressed in HEK293 cells at 1 uM after 5 mins by electrophysiological analysis; type: cell-based
[11] = Half life in Sprague-Dawley rat at 16 mg/kg, iv by HPLC/MS/MS analysis; details: in vivo
[12] = AUC (0 to infinity) in Sprague-Dawley rat at 16 mg/kg, iv by HPLC/MS/MS analysis; details: plasma

Sequence of Histamine H3 receptor (Rattus norvegicus) (Q9QYN8 whole entry): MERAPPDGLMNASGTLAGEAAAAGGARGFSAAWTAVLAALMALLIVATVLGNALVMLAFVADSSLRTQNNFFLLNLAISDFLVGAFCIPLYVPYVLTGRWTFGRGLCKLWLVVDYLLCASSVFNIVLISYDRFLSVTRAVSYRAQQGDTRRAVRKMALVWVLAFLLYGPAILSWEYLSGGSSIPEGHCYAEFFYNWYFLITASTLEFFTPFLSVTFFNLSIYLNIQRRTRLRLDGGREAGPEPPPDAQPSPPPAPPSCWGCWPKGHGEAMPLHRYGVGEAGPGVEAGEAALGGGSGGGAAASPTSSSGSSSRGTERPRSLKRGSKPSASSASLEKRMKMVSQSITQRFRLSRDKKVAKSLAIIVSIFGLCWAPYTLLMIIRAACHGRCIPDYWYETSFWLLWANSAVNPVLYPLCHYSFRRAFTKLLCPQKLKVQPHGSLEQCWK
Sequence of Sigma non-opioid intracellular receptor 1 (Q60492 whole entry): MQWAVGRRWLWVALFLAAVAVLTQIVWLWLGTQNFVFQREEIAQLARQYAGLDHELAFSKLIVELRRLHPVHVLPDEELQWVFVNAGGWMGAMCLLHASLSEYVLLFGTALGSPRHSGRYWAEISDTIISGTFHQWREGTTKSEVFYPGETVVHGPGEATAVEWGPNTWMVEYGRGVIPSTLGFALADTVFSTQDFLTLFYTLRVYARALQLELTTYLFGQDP
Sequence of Transient receptor potential cation channel subfamily V member 1 (Homo sapiens) (Q8NER1 whole entry): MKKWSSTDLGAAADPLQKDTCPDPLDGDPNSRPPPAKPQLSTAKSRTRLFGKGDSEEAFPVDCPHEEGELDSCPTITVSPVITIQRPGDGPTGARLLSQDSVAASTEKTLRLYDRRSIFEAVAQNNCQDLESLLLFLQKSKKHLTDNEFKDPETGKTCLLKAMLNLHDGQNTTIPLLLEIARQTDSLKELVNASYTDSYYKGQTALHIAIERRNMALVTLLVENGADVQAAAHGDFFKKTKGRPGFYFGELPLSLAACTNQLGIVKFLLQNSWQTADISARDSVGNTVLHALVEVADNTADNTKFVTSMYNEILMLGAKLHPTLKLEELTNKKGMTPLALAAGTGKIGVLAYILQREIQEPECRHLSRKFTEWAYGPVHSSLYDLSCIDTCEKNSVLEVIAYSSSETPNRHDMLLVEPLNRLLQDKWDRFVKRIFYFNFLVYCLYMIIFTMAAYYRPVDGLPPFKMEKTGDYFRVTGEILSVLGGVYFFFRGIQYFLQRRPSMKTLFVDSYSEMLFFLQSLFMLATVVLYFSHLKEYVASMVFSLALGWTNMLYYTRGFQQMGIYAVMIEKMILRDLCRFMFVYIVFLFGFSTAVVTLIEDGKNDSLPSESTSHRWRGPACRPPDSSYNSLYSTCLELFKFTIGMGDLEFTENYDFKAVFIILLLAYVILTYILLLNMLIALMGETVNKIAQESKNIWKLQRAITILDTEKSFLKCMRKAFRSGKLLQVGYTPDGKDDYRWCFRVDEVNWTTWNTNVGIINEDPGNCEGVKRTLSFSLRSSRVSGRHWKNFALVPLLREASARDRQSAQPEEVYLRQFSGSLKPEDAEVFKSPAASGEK
Sequence of Sodium channel protein type 9 subunit alpha (Homo sapiens) (Q15858 whole entry, looked up): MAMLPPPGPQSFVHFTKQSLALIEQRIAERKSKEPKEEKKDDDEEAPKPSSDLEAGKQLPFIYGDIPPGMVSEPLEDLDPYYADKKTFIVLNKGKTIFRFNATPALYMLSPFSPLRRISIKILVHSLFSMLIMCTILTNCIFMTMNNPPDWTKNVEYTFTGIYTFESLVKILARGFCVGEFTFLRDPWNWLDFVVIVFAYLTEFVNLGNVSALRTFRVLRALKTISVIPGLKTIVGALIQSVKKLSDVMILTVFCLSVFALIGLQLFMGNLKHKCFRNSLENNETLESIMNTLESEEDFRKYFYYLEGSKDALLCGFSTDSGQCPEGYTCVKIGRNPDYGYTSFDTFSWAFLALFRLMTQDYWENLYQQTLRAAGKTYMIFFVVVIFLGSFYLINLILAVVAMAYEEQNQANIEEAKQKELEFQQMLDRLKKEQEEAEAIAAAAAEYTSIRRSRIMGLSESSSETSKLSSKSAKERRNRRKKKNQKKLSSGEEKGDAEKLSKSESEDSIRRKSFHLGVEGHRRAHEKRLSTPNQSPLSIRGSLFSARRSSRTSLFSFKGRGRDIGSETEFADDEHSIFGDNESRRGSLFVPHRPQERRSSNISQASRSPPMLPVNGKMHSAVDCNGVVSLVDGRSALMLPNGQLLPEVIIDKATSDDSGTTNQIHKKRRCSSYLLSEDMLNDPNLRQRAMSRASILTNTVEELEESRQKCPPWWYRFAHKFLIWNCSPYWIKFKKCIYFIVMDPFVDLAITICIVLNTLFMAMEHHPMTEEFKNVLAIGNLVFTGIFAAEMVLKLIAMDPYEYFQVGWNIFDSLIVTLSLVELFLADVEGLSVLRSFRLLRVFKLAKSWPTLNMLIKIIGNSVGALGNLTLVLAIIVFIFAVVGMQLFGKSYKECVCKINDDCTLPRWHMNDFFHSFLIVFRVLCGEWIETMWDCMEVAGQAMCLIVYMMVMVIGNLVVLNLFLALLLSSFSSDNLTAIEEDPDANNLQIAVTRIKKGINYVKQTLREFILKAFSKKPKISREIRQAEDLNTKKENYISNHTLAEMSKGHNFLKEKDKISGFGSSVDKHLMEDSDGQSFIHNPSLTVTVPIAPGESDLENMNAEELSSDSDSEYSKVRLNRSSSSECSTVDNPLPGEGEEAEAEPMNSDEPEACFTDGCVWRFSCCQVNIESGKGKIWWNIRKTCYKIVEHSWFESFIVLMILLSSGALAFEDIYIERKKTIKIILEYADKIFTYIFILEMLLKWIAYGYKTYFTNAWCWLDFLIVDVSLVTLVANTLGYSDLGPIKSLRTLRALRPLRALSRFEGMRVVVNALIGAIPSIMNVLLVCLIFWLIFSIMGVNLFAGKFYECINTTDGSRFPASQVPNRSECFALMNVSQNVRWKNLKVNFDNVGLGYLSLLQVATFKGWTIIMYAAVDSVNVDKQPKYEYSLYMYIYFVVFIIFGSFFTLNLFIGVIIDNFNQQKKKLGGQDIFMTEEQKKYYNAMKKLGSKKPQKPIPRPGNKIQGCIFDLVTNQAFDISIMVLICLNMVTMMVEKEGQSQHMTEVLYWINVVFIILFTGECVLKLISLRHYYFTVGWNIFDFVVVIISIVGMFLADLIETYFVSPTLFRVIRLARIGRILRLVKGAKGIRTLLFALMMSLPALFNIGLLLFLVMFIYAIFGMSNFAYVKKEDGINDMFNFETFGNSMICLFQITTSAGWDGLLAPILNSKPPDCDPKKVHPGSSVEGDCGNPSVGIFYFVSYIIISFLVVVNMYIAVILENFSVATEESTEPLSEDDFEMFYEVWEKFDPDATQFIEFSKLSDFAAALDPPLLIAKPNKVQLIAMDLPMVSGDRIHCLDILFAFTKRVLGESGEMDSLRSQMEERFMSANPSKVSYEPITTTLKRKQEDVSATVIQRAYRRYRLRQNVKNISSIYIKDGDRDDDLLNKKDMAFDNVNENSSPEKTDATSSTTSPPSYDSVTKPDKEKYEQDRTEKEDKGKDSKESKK
Sequence of Cannabinoid receptor 1 (Homo sapiens) (P21554 whole entry): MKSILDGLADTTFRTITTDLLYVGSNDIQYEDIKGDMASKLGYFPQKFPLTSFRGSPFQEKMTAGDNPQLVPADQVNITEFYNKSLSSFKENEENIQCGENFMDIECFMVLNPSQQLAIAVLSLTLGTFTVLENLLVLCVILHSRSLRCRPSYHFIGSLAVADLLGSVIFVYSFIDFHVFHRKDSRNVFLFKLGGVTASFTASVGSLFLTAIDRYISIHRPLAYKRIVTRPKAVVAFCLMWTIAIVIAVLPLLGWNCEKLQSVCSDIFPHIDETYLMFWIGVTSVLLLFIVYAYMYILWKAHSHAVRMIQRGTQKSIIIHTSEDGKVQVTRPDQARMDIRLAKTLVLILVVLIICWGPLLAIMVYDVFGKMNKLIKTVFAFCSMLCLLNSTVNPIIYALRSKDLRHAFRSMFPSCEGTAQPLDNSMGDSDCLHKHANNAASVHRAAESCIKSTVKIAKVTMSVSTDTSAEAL

`Cc1nc(-c2ccc(Cl)cc2)nc(OCCCN2CCCCC2)c1Cl` gave a Ki [1] of 1.06 nM, a Time [2] of 12.65 s and a Cmax [3] of 7260 ng/mL. The Cmax [4] was 17400 ng/mL, the half-life [5] was 3.81 h and the inhibition [6] was less than 50%. The inhibition [7] was less than 50%, the inhibition [8] was less than 50% and the inhibition [9] was less than 50%. For the same compound, the inhibition [10] was less than 50%, the half-life [11] was 10.6 h and the AUC(0-inf) [12] was 3690 ng·h/mL.
